Common to all, as to assay type: functional, cell-based
The test system of assay [1] is A549. As to the kind of experiment: Antiproliferative activity against human A549 cells after 72 hrs by MTS assay. The conditions noted are these: A549, 72 h. The procedure, abridged:
(§1)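 Cells grown in medium with L-glutamine, 10% fetal bovine serum and 1% penicillin/streptomycin, seeded at 5 × 10³ cells per well, then exposed for 72 h to a rising concentration series. Proliferation read by MTS reagent: 3 h incubation, absorbance at 490 nm. IC50 given as mean ± S.D. of three separate experiments.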
(Formazan colour is commonly taken as a measure of viable cells.)

Assay [2] deals with MCF7. Put plainly: Antiproliferative activity against human MCF7 cells after 72 hrs by MTS assay. Particulars: MCF7, 72 h. Summed up:
as §1

Assay [3] deals with MCF7. As to the kind of experiment: Induction of apoptosis in human MCF7 cells assessed as condensed chromatin at 25 uM after 72 hrs by DAPI staining-based fluorescence analysis. The procedure, abridged: (§2)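 MCF-7 cells (2 × 10³) grown on poly-L-lysine-coated coverslips, treated at 25 µM for 72 h. Then fixed in cold methanol, washed in PBS, stained with DAPI and mounted. Nuclei imaged by fluorescence microscopy; apoptosis scored by nuclear condensation, membrane blebs and apoptotic bodies.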

The test system of assay [4] is MCF7. Put plainly: Induction of apoptosis in human MCF7 cells assessed as fragmented nuclei at 25 uM after 72 hrs by DAPI staining-based fluorescence analysis. The procedure, abridged:
as §2

Assay [5] relates to HeLa. Put plainly: Antiproliferative activity against human HeLa cells after 72 hrs by MTS assay. The procedure, abridged:
as §1

The source made the active and inactive calls. No cut-off for these calls is given here.

Turning to `C=Cc1ccc(-c2c3c(c(OC)c4c2OCO4)[C@H]([C@H]2OC(=O)c4c2ccc(OC)c4OC)N(C)CC3)cc1`, the half-maximal inhibitory concentration (IC50) (in general, the concentration needed to halve the response being measured) in assay [1] turned out to be 42.7 µM; in assay [2], 34.3 µM; in assay [5] it was 20.3 µM. Besides, the result in assay [3] and in assay [4] was Active.

For the compound `CCOC(=O)c1cc(-c2c3c(c(OC)c4c2OCO4)[C@H]([C@H]2OC(=O)c4c2ccc(OC)c4OC)N(C)CC3)ccc1Cl`, the IC50 amounted to 33.8 µM in assay [1], 18.8 µM in assay [2] and 9 µM in assay [5]. Further, the outcome in assay [3] and in assay [4] was Active.

With `COc1ccc2c(c1OC)C(=O)O[C@@H]2[C@H]1c2c(c(-c3cccnc3)c3c(c2OC)OCO3)CCN1C`, the 50% inhibitory concentration (IC50) in assay [1] came out at 31.6 µM; in assay [2] it was 16.6 µM; in assay [5] it was 8.9 µM.

`CCOC(=O)c1ccc(-c2c3c(c(OC)c4c2OCO4)[C@H]([C@H]2OC(=O)c4c2ccc(OC)c4OC)N(C)CC3)cc1`: the 50% inhibitory concentration (IC50) came to 53.1 µM in assay [1], 40.7 µM in assay [2] and 21.2 µM in assay [5]. Also, the result in assay [3] and in assay [4] was Active.

On to `COc1ccc2c(c1OC)C(=O)O[C@@H]2[C@H]1c2c(cc3c(c2OC)OCO3)CCN1C` [NOSCAPINE], for which the IC50 in assay [1] was found to be 62.9 µM; in assay [2], 42.3 µM; in assay [5], 24 µM.

In the case of `COc1ccc2c(c1OC)C(=O)O[C@@H]2[C@H]1c2c(c(-c3cccc(NC(C)=O)c3)c3c(c2OC)OCO3)CCN1C`, the IC50 in assay [1] is 32.6 µM; in assay [2], 17.8 µM; in assay [5], 9.2 µM. Also, the result in assay [3] and in assay [4] was Active.

As to `COc1ccc2c(c1OC)C(=O)O[C@@H]2[C@H]1c2c(c(-c3ccc(C(F)(F)F)cc3)c3c(c2OC)OCO3)CCN1C`, the IC50 is 57.3 µM in assay [1], 41.3 µM in assay [2] and 22.8 µM in assay [5].

The values are drawn from ChEMBL document CHEMBL3352460, “Synthesis and biological evaluation of novel biaryl type α-noscapine congeners” (Bioorg Med Chem Lett, 2014).
